Assay outcomes from PubChem.
A selection: hits, their analogues and other compounds. The true share with any hit is near 3.4%.
Runt-SMMHC FRET: inhibitors of human RUNX1 Runt domain binding to CBFb-SMMHC; actives 0.74% (n = 220,000); inhibition, % at 20 µM; AID 1434; Q01196+Q13951; Cerulean-Runt/Venus-CBFb-SMMHC FRET ratio 530/480, 1 h;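 active = mean inhibition across duplicate retests at 20 µM reaching about 50%, limit read from the data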;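 also: inhibitors lower the FRET ratio by blocking Runt binding to CBFb-SMMHC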
PHOSPHO1 inh: blocks human PHOSPHO1 phosphatase activity; recombinant PHOSPHO1, absorbance phosphatase assay; inhibition, % at 13.3 µM; actives 1.1% (n = 290,000); AID 1565; in the data active = inhibition above about 60%
Target sequence (Q8TCT1 whole entry, looked up): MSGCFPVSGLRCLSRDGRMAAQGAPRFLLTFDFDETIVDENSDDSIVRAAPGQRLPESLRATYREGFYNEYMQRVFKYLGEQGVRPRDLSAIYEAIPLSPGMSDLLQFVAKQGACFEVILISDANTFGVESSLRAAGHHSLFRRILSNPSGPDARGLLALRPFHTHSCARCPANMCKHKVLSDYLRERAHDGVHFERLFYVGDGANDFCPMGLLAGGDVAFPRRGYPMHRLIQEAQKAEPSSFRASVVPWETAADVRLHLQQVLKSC
Runt-CBFb FRET: inhibitors of human RUNX1 Runt domain binding to CBFb | Cerulean-Runt/Venus-CBFb FRET ratio 530/480, 1 h | inhibition, % at 20 µM | actives 0.46% (n = 220,000) | AID 1496;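 active = inhibition over about 50% at 20 µM in the single-dose screen, limit read from the data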
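Buffer or medium: Tris pH 7.5 buffer with BSA. Assay system: Cerulean-labeled Runt domain protein. Amount: each fluorescent fusion protein 100 nM. Read-out basis: loss of energy transfer signal. Incubation: 1 h compound exposure, room temperature. Probe or stimulus: Venus-CBFb binding partner, 100 nM. Detection: FRET, excitation 422 nm, emission at 530 and 480 nm.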
Wee1 degr inh: inhibitors of human Wee1 degradation. P30291. reporter increase, % at 5 µM. actives 1.2% (n = 220,000). AID 1321. HeLa Luc-Wee1K328M stability, luciferase luminescence; 100% = proteasome inhibitor MG132 effect;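 active = activation above the mean of all tested compounds plus 3 SD, set per screening run, cut at about 8.8% in these data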;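 also: cells exposed to compound for 20 h before luminescence read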
Efa HMGR inh: E. faecalis class II HMG-CoA reductase inhibition; purified E. faecalis HMGR, NADPH absorbance 340 nm kinetic; inhibition, % at 10 µM; actives 0.41% (n = 190,000);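 active = inhibition above a set limit, the median over all tested compounds plus 3 SD, cut at about 9.5% in these data; inconclusive = no clear call, values can overlap the other calls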;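 also: enzyme runs in reverse so mevalonate oxidation gives rising NADPH absorbance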
RanGTP-Impb inh: disruptors of Ran-importin-beta complex formation – biochemical, FRET, CFP-Ran, YFP-importin-beta, homogeneous, primary screen | cell-free CFP-Ran/YFP-importin-beta FRET ratio | inhibition, % (concentration not given with the values) | actives 1.1% (n = 300,000);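 active = more than half of the replicate wells show a fall in the fluorescence ratio signal beyond about 16%, limit read from the data, passing the limit was not always enough; inconclusive = exactly half of the replicate wells pass the set limit; inactive = fewer than half of replicates pass the limit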
Of the large screens only hits and unclear results are named; the others gave an inactive call.

Cc1cc(C)c(NC(=O)c2ccc3c(c2)C(=O)N(Cc2cccnc2)C3=O)c(C)c1	none (no result: Runt-SMMHC FRET, Runt-CBFb FRET, Wee1 degr inh, Efa HMGR inh)
O=C(O)c1ccc(N/N=C/C2=Cc3ccccc3OC2)cc1	RanGTP-Impb inh 21 (no result: Efa HMGR inh)
COc1cc(OC)c(OC)cc1CNC(=O)c1ccc(COc2ccccc2)cc1	none (no result: Runt-SMMHC FRET, Runt-CBFb FRET, Wee1 degr inh, Efa HMGR inh)
CCc1ccc(-c2cc(-c3n[nH]c(=S)n3CC)c3ccccc3n2)cc1	none
O=c1oc2ccccc2n1CCn1c2ccccc2c2nc3ccccc3nc21	RanGTP-Impb inh 28
COc1ccccc1S(=O)(=O)Cc1ccc(C(=O)NCc2cccs2)o1	none
CC(C)CC1NC(=O)N(CC(=O)Nc2ccc3c(c2)CCC3)C1=O (stereo unspecified)	none
CCN(Cc1ccccc1)C(c1cc2ccc(C)cc2[nH]c1=O)c1nnnn1CCOC (stereo unspecified)	PHOSPHO1 inh 99
Cc1ccc(OCC(=O)N/N=C/c2cn(C)c3ccccc23)cc1	Wee1 degr inh 9.2 (no result: Efa HMGR inh)
Cc1ccc(C(=O)Nc2nc3ccccc3[nH]2)cc1	none (no result: Runt-SMMHC FRET, Runt-CBFb FRET, Wee1 degr inh, Efa HMGR inh)
Nc1c(N)c2ccccc2oc1=O	RanGTP-Impb inh 20
Cc1nnc(NC(=O)c2ccc(S(=O)(=O)N3CC(C)OC(C)C3)cc2)o1 (stereo unspecified)	none (no result: Runt-SMMHC FRET, Runt-CBFb FRET, Wee1 degr inh, Efa HMGR inh)
Cc1ccc(O)c(NC(=O)c2ccc3c(c2)C(=O)N(Cc2cccnc2)C3=O)c1	PHOSPHO1 inh 63 (no result: Runt-SMMHC FRET, Runt-CBFb FRET, Wee1 degr inh, Efa HMGR inh)
Cc1ccccc1S(=O)(=O)Cc1ccc(C(=O)NC2CCCCC2)o1	PHOSPHO1 inh 65 (no result: Runt-SMMHC FRET, Runt-CBFb FRET, Wee1 degr inh, Efa HMGR inh)
Nc1nc(Nc2ccccc2F)nc(N2CCOCC2)c1[N+](=O)[O-]	Wee1 degr inh 8.9 (no result: Efa HMGR inh)
Cc1cccc(-n2nnc(C(=O)NCc3ccc4c(c3)OCO4)c2N)c1	PHOSPHO1 inh 60.5
COc1ccc(C2C(C(=O)OCC(=O)N3CCCCC3)CCC(=O)N2c2ccc(OC)cc2)cc1 (stereo unspecified)	PHOSPHO1 inh 68
CCN(CC(=O)Nc1cccc(C#N)c1)CC(=O)Nc1cccc(OC)c1	PHOSPHO1 inh 63
NC(=O)c1nsc(C(=O)N(c2ccccc2)C(C(=O)NC2CCCCC2)c2ccc(O)cc2)c1N (stereo unspecified)	none (no result: Runt-SMMHC FRET, Runt-CBFb FRET, Wee1 degr inh, Efa HMGR inh)
O=C1OCCN1C(=O)[C@H]1[C@H](c2ccc([N+](=O)[O-])cc2)C(c2cccc(Cl)c2)=NN1c1ccccc1	Wee1 degr inh 10
COc1cccc(NC(=O)[C@H](CC(C)C)NC(=O)N2CCn3c2nc2ccccc23)c1	none (no result: Runt-SMMHC FRET, Runt-CBFb FRET, Wee1 degr inh, Efa HMGR inh)
CCOC(=O)c1cnc(SCC(=O)Nc2cc(OC)cc(OC)c2)nc1N	none
O=C(CCC(=O)N/N=C/c1cc(Cl)cc(Cl)c1O)NCc1ccccc1	Runt-SMMHC FRET 92, RanGTP-Impb inh 43
Cc1cc(C)n2c(Br)c(CSc3nc4ccccc4o3)nc2n1	PHOSPHO1 inh 80
CCOc1ccccc1NC(=O)CSc1nnnn1C1CCCC1	none (no result: Runt-SMMHC FRET, Runt-CBFb FRET, Wee1 degr inh, Efa HMGR inh)
Cc1cc(C(=O)Nc2ccc(S(=O)(=O)N3CCCC3)cc2)no1	PHOSPHO1 inh 62
Cc1ccc(S(=O)(=O)NCC2CCCO2)cc1[N+](=O)[O-] (stereo unspecified)	none
O=C(Nc1nccs1)c1ccc(CSc2nnnn2-c2ccccc2)cc1	Efa HMGR inh 11
CCn1c(CSc2nc3ccccc3s2)nnc1SCC(=O)c1ccc(O)c(O)c1	PHOSPHO1 inh 86
COc1ccccc1-n1ccnc1SCC(=O)NCc1ccco1	none
CCCCn1c(N)c(N(CCOC)C(=O)c2cccc(S(=O)(=O)N(CC)c3ccccc3)c2)c(=O)[nH]c1=O	none (no result: Runt-SMMHC FRET, PHOSPHO1 inh, Runt-CBFb FRET, Wee1 degr inh, Efa HMGR inh)
O=C1/C(=C\c2ccco2)SC(=S)N1c1ccc(O)cc1	none
CCOC(=O)c1cc2c(=O)n3cccc(C)c3nc2n(CCOC)c1=NC(=O)c1ccncc1	none (no result: Runt-SMMHC FRET, PHOSPHO1 inh, Runt-CBFb FRET, Efa HMGR inh, RanGTP-Impb inh)
O=C(Cn1cnc([N+](=O)[O-])n1)NC1CC1	PHOSPHO1 inh 68
Fc1ccc(NC(=S)Nc2ccc(F)c(Cl)c2)cc1Cl	PHOSPHO1 inh 95
COc1ccc(OC)c(-c2csc(N(CC3CCCO3)C(=O)Cc3ccccc3)n2)c1 (stereo unspecified)	none (no result: RanGTP-Impb inh)
Cc1cc(NC(=O)CCC(=O)N(c2ccccc2)C(C(=O)NC2CCCC2)c2ccccc2C)no1 (stereo unspecified)	none (no result: Runt-SMMHC FRET, Runt-CBFb FRET, Wee1 degr inh, Efa HMGR inh)
CC1(C)OC(C)(C)/C(=C/Nc2ccc(O)cc2)C1=O	Wee1 degr inh 9.9
COc1ccc(C(=O)Nc2ccc3c(c2)C(=O)c2ccccc2C3=O)cc1OC	none
Cn1nnnc1SCCNC(=O)C1CCC(=O)N(CCc2cccc(F)c2)C1 (stereo unspecified)	none (no result: Runt-SMMHC FRET, Runt-CBFb FRET, Wee1 degr inh, Efa HMGR inh)
COc1ccc(CCCc2nnc(SCC(=O)Nc3ccc(OC)cc3)o2)cc1	none
NCC12CC3CC(C1)CC(c1ccc(Cl)cc1)(C3)C2	none
COc1ccc(-c2cc(C(=O)N/N=C/c3cccnc3)c3cc(C)cc(C)c3n2)cc1	none (no result: Runt-SMMHC FRET, Runt-CBFb FRET, Wee1 degr inh, Efa HMGR inh)
CC(=O)c1sc(NC(=O)CN2C(=O)C3CC=CCC3C2=O)nc1-c1ccccc1 (stereo unspecified)	none (no result: Runt-SMMHC FRET, PHOSPHO1 inh, Runt-CBFb FRET, Wee1 degr inh, Efa HMGR inh)
CCOCCCn1c(=NC(=O)c2cccnc2)c(C(=O)OCC)cc2c(=O)n3ccccc3nc21	Runt-CBFb FRET 65, RanGTP-Impb inh 119
O=c1cc(O)n(-c2ccc(Cl)cc2)c(=S)[nH]1	PHOSPHO1 inh 82
CSc1ncccc1C(=O)OCC(=O)NC(C)(C)C	none
C#Cc1ccc(CN2CCC(N3CCC(C(=O)NCc4ccccn4)CC3)CC2)cc1	none (no result: Runt-SMMHC FRET, Runt-CBFb FRET, Wee1 degr inh, Efa HMGR inh)
CC1CCCC(NC(=O)COC(=O)c2cc(S(=O)(=O)N3CCCCC3)ccc2N2CCOCC2)C1C (stereo unspecified)	none
COc1ccc(OC)c(N2C(=O)CC(Cc3cc(C)cc(C)c3)C2=O)c1 (stereo unspecified)	RanGTP-Impb inh 31
O=C1OC(c2ccccc2)=C/C1=C\N1CCOCC1	Wee1 degr inh 27
O=C(Cc1sc(Nc2ccccc2)nc1-c1ccccc1)NCc1ccccn1	Wee1 degr inh 9.1
C#CCOCCOCCOCCNc1nc(N2CCN(C(=O)[C@H]([C@@H](C)CC)n3cc(CCCN=C(N)N)nn3)CC2)nc(N2CCN(C(=O)[C@H](CCCCN)n3cc(CCCC)nn3)CC2)n1	none
Cc1ccc(S(=O)(=O)N2CCOCC2)cc1NC(=O)COC(=O)c1cccnc1Cl	none
CN(/N=C/c1ccncc1)c1cnc2ccccc2n1	Wee1 degr inh 10.0
CC(C)CCN(C(=O)C1CSC2(C)CCC(=O)N12)c1c(N)n(Cc2ccccc2)c(=O)[nH]c1=O (stereo unspecified)	none (no result: Runt-SMMHC FRET, PHOSPHO1 inh, Runt-CBFb FRET, Wee1 degr inh, Efa HMGR inh)
CC(On1nnc2ccccc21)C(=O)N1CCN(Cc2ccccc2)CC1 (stereo unspecified)	PHOSPHO1 inh 80 (no result: RanGTP-Impb inh)
O=C1C(Cl)=C(Nc2ccccc2O)C(=O)N1c1ccccc1	PHOSPHO1 inh 60.5
COc1ccc(S(=O)(=O)NCCc2cn3nc(C)c(C)nc3n2)cc1	RanGTP-Impb inh inconclusive (no result: Runt-SMMHC FRET, Runt-CBFb FRET, Wee1 degr inh, Efa HMGR inh)
Cn1nc(SCC(=O)O)sc1=S	none
CC12CCC(=O)N1C(C(=O)OCC(=O)Nc1sccc1C#N)CS2 (stereo unspecified)	none
Cc1cccc(C)c1OCC(=O)Nn1c(=O)[nH]c2ccccc2c1=O	Efa HMGR inh 11
CC(=O)c1c(C)[nH]c(C(=O)CSc2nnc(-c3ccco3)n2Cc2ccccc2)c1C	PHOSPHO1 inh 62
CSc1ccccc1OCc1cc(C(=O)N(C)C(C)c2ccccn2)no1 (stereo unspecified)	PHOSPHO1 inh 61 (no result: Runt-SMMHC FRET, Runt-CBFb FRET, Wee1 degr inh, Efa HMGR inh)
CCn1cc(CNC(=O)/C=C/c2ccc([N+](=O)[O-])cc2)cn1	none
CCn1c(-c2ccc(Cl)cc2)n[nH]c1=S	PHOSPHO1 inh 71
